Measured values reported in article PMC2934894 (Biochemical pharmacology, 2010).
Like-named read-outs stand apart in the source and are kept apart here.

Key:
ERα + ERβ = test: HEK293 ERE-luciferase reporter assay, ERα + ERβ; type: cell-based
Summary of the method: (§1)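 HEK293 cells were batch-transfected per well with 2.5 ng of each ER (ERα alone or ERα + ERβ) plus 50 ng tk-ERE-luc. After 48 h expression, cells were exposed to ligands for 24 h and lysed. Firefly luciferase luminescence was measured and normalized to β-galactosidase luminescence in the same well.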

ERα/β heterodimer = ERα/β heterodimer (Homo sapiens, UniProt P03372+Q92731); test: BRET assay, ERα/β heterodimerization in transfected HEK293 cells; type: cell-based; conditions: 1 hour
Summary of the method: (§2)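 HEK293 cells batch-transfected in phenol red free DMEM + 5% SFS with fusion pairs: ERα-RLuc + ERα-YFP (α/α), RLuc-ERβ + YFP-ERβ (β/β) or ERα-RLuc + YFP-ERβ (α/β). RLuc-only cells were included for the correction factor. After 24 h, cells were trypsinized and replated at 10,000/well in PBS. Compound was applied for 1 h, then coelenterazine h was added. Emission was read at 470/530 nm; BRET ratio; triplicates; E2 positive, DMSO negative control.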

ERα/α homodimer = biological target: T1, ERα/α homodimer (Homo sapiens, UniProt P03372); test: BRET assay, ERα/α homodimerization in transfected HEK293 cells; type: cell-based; conditions: 100 μM purified compound
T1 sequence (P03372 1-595) 1: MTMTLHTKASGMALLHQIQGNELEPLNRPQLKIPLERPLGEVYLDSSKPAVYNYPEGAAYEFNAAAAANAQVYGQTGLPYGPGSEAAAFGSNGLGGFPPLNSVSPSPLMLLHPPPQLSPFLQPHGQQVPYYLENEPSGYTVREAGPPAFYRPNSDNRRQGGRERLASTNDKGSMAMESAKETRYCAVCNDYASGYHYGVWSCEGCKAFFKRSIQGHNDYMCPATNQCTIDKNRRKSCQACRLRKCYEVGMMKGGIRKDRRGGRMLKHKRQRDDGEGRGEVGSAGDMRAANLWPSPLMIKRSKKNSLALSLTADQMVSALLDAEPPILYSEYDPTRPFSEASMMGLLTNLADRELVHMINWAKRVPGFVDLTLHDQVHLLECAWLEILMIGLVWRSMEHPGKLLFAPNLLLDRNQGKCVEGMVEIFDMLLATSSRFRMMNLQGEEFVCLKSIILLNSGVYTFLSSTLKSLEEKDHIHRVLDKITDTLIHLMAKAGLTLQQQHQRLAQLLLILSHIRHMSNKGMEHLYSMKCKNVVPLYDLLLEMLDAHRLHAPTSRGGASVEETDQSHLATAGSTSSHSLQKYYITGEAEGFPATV
T1 sequence (P03372 1-595) 2: T1 sequence (P03372 1-595) 1
Summary of the method: as §2

ERβ/β homodimer = ERβ/β homodimer (Homo sapiens, UniProt Q92731); test: BRET assay, ERβ/β homodimerization in transfected HEK293 cells; type: cell-based; conditions: 100 μM purified compound
Summary of the method: as §2

ERα [1] = biological target: T2, ERα (Homo sapiens, UniProt P03372); test: HEK293 ERE-luciferase reporter assay, ERα alone; type: cell-based; conditions: HEK293, 24 hours with ligand, 10 μM and 100 μM
Summary of the method: as §1

ERβ [2] = biological target: T3, ERβ (Homo sapiens, UniProt Q92731); test: HEK293 ERE-luciferase reporter assay, ERβ alone; type: cell-based; conditions: HEK293, 24 hours with ligand, 10 μM and 100 μM
HC11 cells [3] = test: MTT assay for cellular metabolic activity, HC11; type: cell-based, mouse; conditions: inhibition retained in the presence of ICI 182,780
PC3 cells [4] = test: MTT assay for cellular metabolic activity, PC3; type: cell-based, human; conditions: inhibition retained in the presence of ICI 182,780
ERα [5] = biological target: T2, ERα; test: Fluorescence Polarization Competition Binding Assay, ERα; conditions: read-out: Ki for binding to ERα; correlated from IC50, FP competition
Summary of the method: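 Competitive fluorescence polarization used purified ERα from a commercial kit. Compound was tenfold serially diluted in screening buffer (down to 10 pM final), DMSO below 1%. It was mixed with ERα (15 nM final) and Fluormone tracer (1 nM final). Incubation was 2 h in the dark at room temperature, then polarization was read in glass tubes.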

ERβ [6] = biological target: T3, ERβ; test: Fluorescence Polarization Competition Binding Assay, ERβ
HC11 cells [7] = conditions: HC11, 10 μM synthetic compound, vs DMSO, p= 0.06
PC3 cells [8] = conditions: vs DMSO

T3 sequence (Q92731 whole entry): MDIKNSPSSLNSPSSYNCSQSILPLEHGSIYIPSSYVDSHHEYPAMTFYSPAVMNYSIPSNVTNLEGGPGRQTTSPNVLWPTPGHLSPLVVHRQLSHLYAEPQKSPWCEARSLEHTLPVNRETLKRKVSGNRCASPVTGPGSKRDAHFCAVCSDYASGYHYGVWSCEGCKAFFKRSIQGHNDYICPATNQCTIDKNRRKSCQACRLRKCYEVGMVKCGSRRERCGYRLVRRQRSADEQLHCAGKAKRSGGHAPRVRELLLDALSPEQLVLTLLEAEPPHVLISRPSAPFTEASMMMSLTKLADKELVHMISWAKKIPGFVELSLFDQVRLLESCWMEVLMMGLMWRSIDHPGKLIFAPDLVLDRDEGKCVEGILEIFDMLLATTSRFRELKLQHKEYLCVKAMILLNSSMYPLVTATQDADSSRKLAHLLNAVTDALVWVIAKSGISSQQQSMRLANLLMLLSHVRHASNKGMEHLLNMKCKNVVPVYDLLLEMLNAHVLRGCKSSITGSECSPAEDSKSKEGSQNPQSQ
Chain of ERα/β heterodimer (Q92731 whole entry, one chain of several, the tested form may be a part): as the sequence (Q92731 whole entry) above
Chain of ERβ/β homodimer (Q92731 whole entry): as above
Chain of ERβ/β homodimer (Q92731 whole entry): as above

Compound	effect on actinopolymorphol A-dependent reporter activity (ERα + ERβ; in the presence of ERα + ERβ, HEK293 ERE-luciferase)	induction for ERα/β heterodimers (BRET ratio) (ERα/β heterodimer; 10 μM purified compound)	increase in ERα/β heterodimerization (BRET ratio) (ERα/β heterodimer; 100 μM purified compound)	induction of ERα/α homodimer (BRET ratio) (ERα/α homodimer)	induction of ERβ/β homodimer (BRET ratio) (ERβ/β homodimer)	transcriptional activity of ERα alone (ERE-luciferase) (ERα [1])	transcriptional activity of ERβ alone (ERE-luciferase) (ERβ [2])	transcriptional activity of ERα + ERβ (ERE-luciferase) (ERα + ERβ; HEK293, 24 hours with ligand, 10 μM and 100 μM)	cell proliferation (MTT metabolic activity) (HC11 cells [3])	cell proliferation (MTT metabolic activity) (PC3 cells [4])	Ki (ERα [5])	binding affinity for ERβ over ERα (ERβ [6]; FP competition binding, ERβ vs ERα)	Ki (ERβ [6]; read-out: Ki for binding to ERβ, correlated from IC50, FP competition)	cell number (HC11 cells [7])	cell number (PC3 cells [8]; PC3, 10 μM synthetic compound, p= 0.03)	cell number (PC3 cells [8]; PC3, 100 μM synthetic compound, p=0.002)
C[C@]12CC[C@@H]3c4ccc(O)cc4C[C@@H](CCCCCCCCC[S+]([O-])CCCC(F)(F)C(F)(F)F)[C@H]3[C@@H]1CC[C@@H]2O (stereo partly shown) [ICI 182,780, reference compound]	completely abrogated															
actinopolymorphol A		3 fold	5 fold	less than 1.5 fold	less than 1.5 fold	not able to activate	found to activate	found to activate	inhibited	inhibited	6.2 µM	~2 fold	4.3 µM	statistically non-significant decrease	statistically significant decreases	statistically significant decreases
